Measurements reported in ChEMBL document CHEMBL1124440, “Resolved N,N-dialkylated 2-amino-8-hydroxytetralins: stereoselective interactions with 5-HT1A receptors in the brain” (J Med Chem, 1989).

Experiments:
[1] = test system: Rattus norvegicus; experiment: No of rats exhibiting 5-HT motor syndrome tested in reserpinized rats at a subcutaneous dose of 0.32 umol/kg; 4 rats out of 4 showd activity; type: functional
[2] = target: T1, 5-hydroxytryptamine receptor 1A (Rattus norvegicus, UniProt P19327); experiment: Concentration of compound required to inhibit cortical 5-hydroxytryptamine 1A receptor binding sites in rat brain was evaluated; type: tissue-based
T1 sequence (P19327 whole entry): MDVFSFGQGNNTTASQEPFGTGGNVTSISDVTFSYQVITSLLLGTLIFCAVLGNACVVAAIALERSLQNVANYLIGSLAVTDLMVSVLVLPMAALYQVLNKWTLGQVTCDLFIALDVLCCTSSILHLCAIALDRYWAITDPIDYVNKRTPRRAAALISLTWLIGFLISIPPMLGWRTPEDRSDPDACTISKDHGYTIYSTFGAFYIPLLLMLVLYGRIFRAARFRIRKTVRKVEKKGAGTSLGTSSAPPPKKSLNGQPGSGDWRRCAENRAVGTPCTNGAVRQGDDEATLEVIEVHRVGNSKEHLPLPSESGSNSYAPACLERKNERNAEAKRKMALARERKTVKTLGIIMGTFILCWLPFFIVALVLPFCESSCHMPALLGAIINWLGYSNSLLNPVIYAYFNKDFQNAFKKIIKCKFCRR

[3] = target: T2, Tryptophan 5-hydroxylase 1 (Rattus norvegicus) (UniProt P09810); experiment: Compound was tested for its effect on NSD 1015 induced accumulation of 5-HTP(ng/g) in rats in corpus striatum at a dosage of 1.0 umol/kg; type: functional
T2 sequence (whole entry): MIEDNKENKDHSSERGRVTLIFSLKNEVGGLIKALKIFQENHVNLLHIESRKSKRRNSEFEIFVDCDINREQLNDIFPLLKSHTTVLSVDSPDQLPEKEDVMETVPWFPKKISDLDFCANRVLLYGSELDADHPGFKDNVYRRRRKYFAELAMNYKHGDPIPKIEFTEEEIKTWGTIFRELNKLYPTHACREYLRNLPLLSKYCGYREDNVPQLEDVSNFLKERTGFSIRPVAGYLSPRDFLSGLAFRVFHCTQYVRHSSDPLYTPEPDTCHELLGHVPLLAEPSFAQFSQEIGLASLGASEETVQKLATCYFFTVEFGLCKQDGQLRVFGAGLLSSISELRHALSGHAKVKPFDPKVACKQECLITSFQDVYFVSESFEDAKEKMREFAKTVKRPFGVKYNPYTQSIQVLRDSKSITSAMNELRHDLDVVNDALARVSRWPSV
Summary of the method: (§1)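 Rats given test drug s.c. in the neck as hydrochloride (5 mL/kg), not reserpine-pretreated; 30 min later NSD 1015 (60 mg/kg, i.e. 287 μmol/kg sc), killed 30 min after that. Brain regions dissected. 5-HTP measured by ion-pair reversed-phase HPLC with electrochemical detection. Mean ± SEM, n = 15 controls, 3–5 per dose; ANOVA with Dunnett's t test vs controls.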

[4] = target: T2, Tryptophan 5-hydroxylase 1 (Rattus norvegicus); experiment: Compound was tested for its effect on NSD 1015 induced accumulation of 5-HTP(ng/g) in rats in limbic system at a dosage of 0.32 umol/kg; type: functional, tissue-based; summary of the method: as §1
[5] = test system: Rattus norvegicus; experiment: No of rats exhibiting 5-HT motor syndrome tested in reserpinized rats at a subcutaneous dose of a. 0.1 umol/kg; 0 rats out of 4 showed activity; type: functional
[6] = target: T2, Tryptophan 5-hydroxylase 1 (Rattus norvegicus); experiment: Compound was tested for its effect on NSD 1015 induced accumulation of 5-HTP in rats corpus striatum at a dosage of 0.10 umol/kg; type: functional, tissue-based; summary of the method: as §1
[7] = target: T2, Tryptophan 5-hydroxylase 1 (Rattus norvegicus); experiment: Approximate dose levels for a half maximal reduction of 5-HTP levels; type: functional; summary of the method: as §1
[8] = test system: Rattus norvegicus; experiment: No of rats exhibiting 5-HT motor syndrome tested in reserpinized rats at a subcutaneous dose of 1.0 umol/kg; 3 rats out of 3 showed activity; type: functional
[9] = target: T2, Tryptophan 5-hydroxylase 1 (Rattus norvegicus); experiment: Compound was tested for its effect on NSD 1015 induced accumulation of 5-HTP(ng/g) in rats in corpus striatum at a dosage of 0.032 umol/kg; type: functional; summary of the method: as §1
[10] = target: T2, Tryptophan 5-hydroxylase 1 (Rattus norvegicus); experiment: Compound was tested for its effect on NSD 1015 induced accumulation of 5-HTP(ng/g) in rats in limbic system at a dosage of 1.0 umol/kg; type: functional, tissue-based; summary of the method: as §1
[11] = target: T2, Tryptophan 5-hydroxylase 1 (Rattus norvegicus); experiment: Compound was tested for its effect on NSD 1015 induced accumulation of 5-HTP in rats in corpus striatum at a dosage of 0.32 umol/kg; type: functional, tissue-based; summary of the method: as §1
[12] = target: T2, Tryptophan 5-hydroxylase 1 (Rattus norvegicus); experiment: Compound was tested for its effect on NSD 1015 induced accumulation of 5-HTP(ng/g) in rats in limbic system at a dosage of 0.032 umol/kg; type: functional; summary of the method: as §1
[13] = target: T2, Tryptophan 5-hydroxylase 1 (Rattus norvegicus); experiment: Compound was tested for its effect on NSD 1015 induced accumulation of 5-HTP(ng/g) in rats in limbic system at a dosage of 0.10 umol/kg; type: functional, tissue-based; summary of the method: as §1
[14] = test system: Rattus norvegicus; experiment: No of rats exhibiting 5-HT motor syndrome tested in reserpinized rats at a subcutaneous dose of 100 umol/kg; 4 rats out of 4 showed activity; type: functional
[15] = target: T2, Tryptophan 5-hydroxylase 1 (Rattus norvegicus); experiment: Compound was tested for its effect on NSD 1015 induced accumulation of 5-HTP(ng/g) in rats in limbic system at a dosage of 32 umol/kg; type: functional, tissue-based; summary of the method: as §1
[16] = target: T2, Tryptophan 5-hydroxylase 1 (Rattus norvegicus); experiment: Compound was tested for its effect on NSD 1015 induced accumulation of 5-HTP in rats in corpus striatum at a dosage of 3.2 umol/kg; type: functional; summary of the method: as §1
[17] = test system: Rattus norvegicus; experiment: No of rats exhibiting 5-HT motor syndrome tested in reserpinized rats at a subcutaneous dose of 10 umol/kg; 0 rats out of 2 showed activity; type: functional
[18] = target: T2, Tryptophan 5-hydroxylase 1 (Rattus norvegicus); experiment: Compound was tested for its effect on NSD 1015 induced accumulation of 5-HTP(ng/g) in rats in limbic system at a dosage of 10 umol/kg; type: functional, tissue-based; summary of the method: as §1
[19] = test system: Rattus norvegicus; experiment: No of rats exhibiting 5-HT motor syndrome tested in reserpinized rats at a subcutaneous dose of 32 umol/kg; 0 rats out of 4 showed activity; type: functional
[20] = target: T2, Tryptophan 5-hydroxylase 1 (Rattus norvegicus); experiment: Compound was tested for its effect on NSD 1015 induced accumulation of 5-HTP(ng/g) in rats in corpus striatum at a dosage of 32 umol/kg; type: functional, tissue-based; summary of the method: as §1
[21] = target: T2, Tryptophan 5-hydroxylase 1 (Rattus norvegicus); experiment: Compound was tested for its effect on NSD 1015 induced accumulation of 5-HTP(ng/g) in rats in limbic system at a dosage of 3.2 umol/kg; type: functional, tissue-based; summary of the method: as §1
[22] = target: T2, Tryptophan 5-hydroxylase 1 (Rattus norvegicus); experiment: Compound was tested for its effect on NSD 1015 induced accumulation of 5-HTP(ng/g) in rats in corpus striatum at a dosage of 100 umol/kg; type: functional, tissue-based; summary of the method: as §1
[23] = target: T2, Tryptophan 5-hydroxylase 1 (Rattus norvegicus); experiment: Compound was tested for its effect on NSD 1015 induced accumulation of 5-HTP(ng/g) in rats in limbic system at a dosage of 100 umol/kg; type: functional, tissue-based; summary of the method: as §1
[24] = target: T2, Tryptophan 5-hydroxylase 1 (Rattus norvegicus); experiment: Compound was tested for its effect on NSD 1015 induced accumulation of 5-HTP(ng/g) in rats in corpus striatum at a dosage of 10 umol/kg; type: functional; summary of the method: as §1
[25] = test system: Rattus norvegicus; experiment: No of rats exhibiting 5-HT motor syndrome tested in reserpinized rats at a subcutaneous dose of 3.2 umol/kg; 0 rats out of 4 showed activity; type: functional
[26] = test system: Rattus norvegicus; experiment: Number of rats exhibiting 5-HT motor syndrome in reserpinized rats at a subcutaneous dose of 1.0 umol/kg; 0 rats out of 3 showed activity; type: functional
[27] = test system: Rattus norvegicus; experiment: No of rats exhibiting 5-HT motor syndrome rats tested in reserpinized rats at a subcutaneous dose of 32 umol/kg; 3 rats out of 3; type: functional
[28] = target: T2, Tryptophan 5-hydroxylase 1 (Rattus norvegicus); experiment: Compound was tested for its effect on NSD 1015 induced accumulation of 5-HTP(ng/g) in rats in corpus striatum at a dosage of 3.2 umol/kg; type: functional; summary of the method: as §1
[29] = target: T2, Tryptophan 5-hydroxylase 1 (Rattus norvegicus); experiment: Compound was tested for its effects on NSD 1015 induced accumulation of 5-HTP(ng/g) in rats in limbic system at a dosage of 0.10 umol/kg; type: functional, tissue-based; summary of the method: as §1
[30] = test system: Rattus norvegicus; experiment: No of rats exhibiting 5-HT motor syndrome rats tested in reserpinized rats at a subcutaneous dose of 10 umol/kg; 4 rats out of 4; type: functional
[31] = test system: Rattus norvegicus; experiment: No of rats exhibiting 5-HT motor syndrome tested in reserpinized rats at a subcutaneous dose of 0.32 umol/kg; 0 rats out of 5 showed activity; type: functional
[32] = test system: Rattus norvegicus; experiment: No of rats exhibiting 5-HT motor syndrome tested in reserpinized rats at a subcutaneous dose of 1.0 umol/kg; 4 rats out of 5 showed activity; type: functional

Row | Structure (SMILES) | IC50 [2] [nM] | Activity [3] [ng/g] | Activity [4] [ng/g] | Activity [6] [ng/g] | ED50 [7] [µmol/kg] | Activity [9] [ng/g] | Activity [10] [ng/g] | Activity [11] [ng/g] | Activity [12] [ng/g] | Activity [13] [ng/g] | Activity [18] [ng/g] | Activity [21] [ng/g] | Activity [24] [ng/g] | further results
1 | CCN(CC)[C@@H]1CCc2cccc(O)c2C1 | 9.65 | 47 | 70 | 68 | 0.05 | 87 | 72 | 50 | 131 | 110 |  |  |  | Activity [1]: 4; Activity [5]: 0; Activity [8]: 3
2 | CN(C)[C@H]1CCc2cccc(O)c2C1 | 675 |  |  |  | 20 |  |  |  |  |  | 162 | 178 | 69 | Activity [14]: 4; Activity [15]: 128 ng/g; Activity [16]: 107 ng/g; Activity [17]: 0; Activity [19]: 0; Activity [20]: 66 ng/g; Activity [22]: 45 ng/g; Activity [23]: 85 ng/g
3 | CN(C)[C@@H]1CCc2cccc(O)c2C1 | 75 | 76 | 130 | 88 | 1 |  | 110 | 79 |  |  | 89 | 90 | 44 | Activity [25]: 0; Activity [26]: 0; Activity [27]: 3; Activity [28]: 67 ng/g; Activity [29]: 172 ng/g; Activity [30]: 4
4 | CCCN(CCC)[C@H]1CCc2cccc(O)c2C1 |  | 53 | 114 | 94 | 0.2 | 95 | 75 | 61 | 157 | 154 |  |  |  | Activity [31]: 0; Activity [32]: 4
